# ChEMBL document CHEMBL1143007, “Synthesis and evaluation of 4/5-hydroxy-2,3-diaryl(substituted)-cyclopent-2-en-1-ones as cis-restricted analogues of combretastatin A-4 as novel anticancer agents” (J Med Chem, 2007)
# Key:
# [1] = test system: L132; experiment: Cytotoxicity against human L132 cells after 72 hrs by MTT assay; type: cell-based
# Method in brief: (§1)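 MTT assay. Cells seeded at 5000-10 000 per well and incubated at 37 °C in CO₂ with compound at 1-100 µg/mL in triplicate wells for 72 h, then MTT added. Absorbance read at 540 nm; % cytotoxicity = 100 × (1 − treated/control). IC50 obtained by nonlinear regression; NA means IC50 above 100 µg/mL.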
# [2] = test system: HT-29; experiment: Cytotoxicity against human HT29 cells after 72 hrs by MTT assay; type: cell-based; details: Homo sapiens, HT-29, 72 h; read-out: IC50; method in brief: as §1
# [3] = Cytotoxicity against human Hep2 cells after 72 hrs by MTT assay; type: cell-based, HEp-2; method in brief: as §1
# [4] = test system: KB; experiment: Cytotoxicity against human KB cells after 72 hrs by MTT assay; type: cell-based; method in brief: as §1
# [5] = test system: MIA PaCa-2; experiment: Cytotoxicity against human MiaPaCa2 cells after 72 hrs by MTT assay; type: cell-based; details: Homo sapiens, MIA PaCa-2, 72 h; read-out: IC50; method in brief: as §1
# [6] = test system: DU-145; experiment: Cytotoxicity against human DU145 cells after 72 hrs by MTT assay; type: cell-based; details: Homo sapiens, DU-145, 72 h; read-out: IC50; method in brief: as §1
# [7] = Cytotoxicity against human PA1 cells after 72 hrs by MTT assay; type: cell-based, PA-1; method in brief: as §1
# [8] = test system: HEK293; experiment: Cytotoxicity against human HEK293 cells after 72 hrs by MTT assay; type: cell-based; details: Homo sapiens, HEK293, 72 h; read-out: IC50; method in brief: as §1
# [9] = Cytotoxicity against human ECV304 cells after 72 hrs by MTT assay; type: cell-based, ECV-304; method in brief: as §1
# [10] = Homo sapiens, L132, 72 h, read-out: IC50
# [11] = Homo sapiens, HEp-2, 72 h, read-out: IC50
# [12] = Homo sapiens, KB, 72 h, read-out: IC50
# [13] = Homo sapiens, PA-1, 72 h, read-out: IC50
# [14] = Homo sapiens, ECV-304, 72 h, read-out: IC50
SMILES,"IC50 [1, 10]",IC50 [2],"IC50 [3, 11]","IC50 [4, 12]",IC50 [5],IC50 [6],"IC50 [7, 13]",IC50 [8],"IC50 [9, 14]",IC50 ([1]; l132),IC50 ([3]; hep-2),IC50 ([4]; kb),IC50 ([7]; pa-1),IC50 ([9]; ecv-304)
CCOC(=O)COc1ccc(C2=C(c3cc(OC)c(OC)c(OC)c3)C(=O)CC2O)cc1 (configuration not stated),> 100 µg/mL,> 100 µg/mL,> 100 µg/mL,> 100 µg/mL,> 100 µg/mL,> 100 µg/mL,> 100 µg/mL,> 100 µg/mL,> 100 µg/mL,,,,,
COc1ccc(C2=C(c3cc(OC)c(OC)c(OC)c3)C(=O)CC2O[Si](C)(C)C(C)(C)C)cc1 (configuration not stated),> 100 µg/mL,> 100 µg/mL,> 100 µg/mL,> 100 µg/mL,> 100 µg/mL,> 100 µg/mL,> 100 µg/mL,> 100 µg/mL,> 100 µg/mL,,,,,
COc1ccc(C2=C(c3cc(OC)c(OC)c(OC)c3)C(=O)C(OC(C)=O)C2)cc1F (configuration not stated),< 1 µg/mL,< 1 µg/mL,< 1 µg/mL,33 µg/mL,39.5 µg/mL,16 µg/mL,> 100 µg/mL,59 µg/mL,41 µg/mL,,,,,
COc1ccc(C2=C(c3cc(OC)c(OC)c(OC)c3)CC(O[Si](C)(C)C(C)(C)C)C2=O)cc1[N+](=O)[O-] (configuration not stated),> 100 µg/mL,> 100 µg/mL,> 100 µg/mL,> 100 µg/mL,> 100 µg/mL,> 100 µg/mL,> 100 µg/mL,> 100 µg/mL,> 100 µg/mL,,,,,
COc1ccc(OC)c(C2=C(c3cc(OC)c(OC)c(OC)c3)C(=O)CC2O)c1 (configuration not stated),> 100 µg/mL,> 100 µg/mL,> 100 µg/mL,> 100 µg/mL,> 100 µg/mL,> 100 µg/mL,> 100 µg/mL,> 100 µg/mL,> 100 µg/mL,,,,,
COCOc1cc(C2=C(c3cc(OC)c(OC)c(OC)c3)C(=O)CC2O[Si](C)(C)C(C)(C)C)ccc1OC (configuration not stated),32 µg/mL,43 µg/mL,12 µg/mL,33 µg/mL,50 µg/mL,34 µg/mL,13.5 µg/mL,> 100 µg/mL,40 µg/mL,,,,,
COc1ccc(C2=C(c3cc(OC)c(OC)c(OC)c3)C(=O)C(O)C2)cc1Cl (configuration not stated),< 1 µg/mL,< 1 µg/mL,< 1 µg/mL,2.5 µg/mL,> 100 µg/mL,40 µg/mL,> 100 µg/mL,> 100 µg/mL,20 µg/mL,,,,,
COc1cc(C2=C(c3cc(C)c(OC)c(C)c3)C(O)CC2=O)cc(OC)c1OC (configuration not stated),> 100 µg/mL,> 100 µg/mL,> 100 µg/mL,> 100 µg/mL,> 100 µg/mL,> 100 µg/mL,> 100 µg/mL,> 100 µg/mL,> 100 µg/mL,,,,,
COc1ccc(C2=C(c3cc(OC)c(OC)c(OC)c3)/C(=N\O)CC2OC(C)=O)cc1 (stereo in doubt; 40),,< 1 µg/mL,,,< 1 µg/mL,21 µg/mL,,22 µg/mL,,< 1 µg/mL,< 1 µg/mL,< 1 µg/mL,< 1 µg/mL,60 µg/mL
COc1ccc(C2=C(c3cc(OC)c(OC)c(OC)c3)C(=O)CC2O[Si](C)(C)C(C)(C)C)cc1O (configuration not stated),< 1 µg/mL,38 µg/mL,14.5 µg/mL,6.5 µg/mL,55 µg/mL,75 µg/mL,14 µg/mL,42 µg/mL,30 µg/mL,,,,,
COc1ccc(C2=C(c3cc(OC)c(OC)c(OC)c3)C(=O)C(O)C2)cc1F (configuration not stated),< 1 µg/mL,< 1 µg/mL,< 1 µg/mL,4.5 µg/mL,64 µg/mL,27 µg/mL,> 100 µg/mL,> 100 µg/mL,19.5 µg/mL,,,,,
COc1ccc(C2=C(c3cc(OC)c(OC)c(OC)c3)/C(=N\O)C(O)C2)cc1F (configuration not stated),< 1 µg/mL,< 1 µg/mL,< 1 µg/mL,< 1 µg/mL,94 µg/mL,10 µg/mL,> 100 µg/mL,> 100 µg/mL,43 µg/mL,,,,,
COc1ccc(C2=C(c3cc(OC)c(OC)c(OC)c3)/C(=N\O)C(O)C2)cc1Cl (configuration not stated),< 1 µg/mL,< 1 µg/mL,< 1 µg/mL,9.8 µg/mL,33 µg/mL,16 µg/mL,> 100 µg/mL,50 µg/mL,18.5 µg/mL,,,,,
